# Assay results gathered from unrelated publications.
# Compare with care: the assays were run in different laboratories.
# Target: Mitogen-activated protein kinase 3 (MAPK3, Homo sapiens, UniProt P27361)
Compound,assay,test system,setting,endpoint,value
Cn1nc(C(=O)NCc2ccc(C(=O)O)cc2)cc1-c1ccc2[nH]ccc2c1,"cell-free assay, competition with immobilised ligand",,0.1 µM,remaining binding,94%
Cn1c2c(c3ccc(Cl)c(Cl)c31)C(C#N)C(C)(C)NC2=O (stereo not shown),"thermal stability, DSF",,10 µM,ΔTm,0.1 °C
Oc1cccc(-c2nc(N3CCOCC3)c3oc4ncccc4c3n2)c1,"enzyme activity, inhibitor",,10 µM,remaining activity,112%
C[C@H](c1ccc(F)cc1)N(Cc1cccc(C(=O)O)c1)C(=O)c1cnc2ccccc2c1,"cell-free assay, competition with immobilised ligand",,1 µM,remaining binding,100%
CC(C)(C)C(=O)c1sc(NC2CCCCC2)nc1N,"enzyme activity, inhibitor",,10 µM,remaining activity,73%
CC1(C)NC(=O)c2[nH]c3c(Cl)c(Cl)ccc3c2C1C#N (stereo not shown),"thermal stability, DSF",,10 µM,ΔTm,0.2 °C
O=C(Nc1cccnn1)N1CCC(=Cc2cccc(Oc3ccc(C(F)(F)F)cn3)c2)CC1,"cell-free assay, competition with immobilised ligand",,1 µM,remaining binding,100%
Cn1c2c(Cl)c(Cl)ccc2c2cc[nH]c(=O)c21,"thermal stability, DSF",,10 µM,ΔTm,-0.4 °C
O=C(Nc1cnn(-c2csc(C(=O)NC3COC3)c2)c1)Nc1c(F)cccc1Cl,"enzyme activity, inhibitor",,5 µM,remaining activity,92.4%
CCC1(CC)NC(=O)c2c(c3ccc(Cl)c(Cl)c3n2C)C1C#N (stereo not shown),"thermal stability, DSF",,10 µM,ΔTm,0 °C
Cc1cc(C)c(-n2ccn3nc(-c4cccnc4)cc23)cc1NC(=O)c1cc(C#N)cc(S(F)(F)(F)(F)F)c1,"cell-free assay, competition with immobilised ligand",,0.1 µM,remaining binding,95.2%
CCN1CCN(Cc2ccc(NC(=O)c3ccc(C)c(Oc4ccnc5[nH]ccc45)c3)cc2C(F)(F)F)CC1,"target engagement in cells, inhibitor, chemoproteomics",A-375,50 nM,inhibition,-24.5%
N#CC(c1ccnc(NCCc2cccnc2)n1)c1nc2ccccc2s1 (stereo not shown),"enzyme activity, inhibitor",,0.5 µM,remaining activity,99.4%
Cn1c2c(Cl)c(Cl)ccc2c2cc(N)[nH]c(=O)c21,"thermal stability, DSF",,10 µM,ΔTm,-0.4 °C
COc1cc2ncnc(Nc3ccc(Oc4ccccc4)cc3C)c2cc1OC,"enzyme activity, inhibitor",,1 µM,inhibition,5%
CCC(=O)N[C@@H]1CC[C@H](C(=O)N(C)c2ccc(-c3nc4ccccc4o3)cc2)C1,"cell-free assay, competition with immobilised ligand",,1 µM,remaining binding,100%
O=C1NC(=O)c2cc(Nc3ccc(F)cc3)c(Nc3ccc(F)cc3)cc21,cell-free assay,,0.5 µM,remaining signal,86.1%
CC/C(=N\NC(=O)NCc1cccc(O)c1)c1ccc(O)c(C)c1O,"enzyme activity, inhibitor",,0.1 µM,inhibition,-2.7%
Cn1c2c(Cl)c(Cl)ccc2c2cn[nH]c(=O)c21,"thermal stability, DSF",,10 µM,ΔTm,0.1 °C
Cc1c[nH]c2nccc(Oc3c(F)cc(Nc4cc(Cl)nc(N)n4)cc3F)c12,"cell-free assay, competition with immobilised ligand",,0.1 µM,remaining binding,90%
Cc1ccc(NC(=O)c2ccc(CN3CCN(C)CC3)cc2)cc1Nc1nc(-c2cccnc2)cs1,cell-free assay,,0.5 µM,remaining signal,103%
COc1cc(/C=C/C(=O)CC(=O)/C=C/c2ccc(O)c(OC)c2)ccc1O,"enzyme activity, inhibitor",,1 µM,activity vs control,94%
CCN1CCN(Cc2ccc(NC(=O)c3ccc(C)c(/C=C/c4cnc5[nH]ccc5c4OC)c3)cc2C(F)(F)F)CC1,"target engagement in cells, inhibitor, chemoproteomics",A-375,0.5 µM,inhibition,-18.7%
FC(F)(F)Oc1cccc(-c2cnc3ccc(-c4ccncc4)nn23)c1,"enzyme activity, inhibitor, radiometric",,5 µM,activity vs control,82%
COc1cc(Nc2c(C#N)cnc3cc(OCCCN4CCN(C)CC4)c(OC)cc23)c(Cl)cc1Cl,cell-free assay,,0.5 µM,remaining signal,98.9%
c1nc2c(Nc3ccc4c(c3)OCCO4)nc(Nc3ccc4c(c3)OCCO4)nc2[nH]1,"enzyme activity, inhibitor",,10 µM,activity vs control,94%
CC(C)(O)[C@H]1CC[C@H](Nc2ccc3ncc(-c4cccc(C(F)(F)F)c4)n3n2)CC1,"enzyme activity, inhibitor",,1 µM,remaining activity,94%
COc1cc(Nc2cnc(C#N)c(O[C@H](C)CN(C)C)n2)ncc1-c1cnn(C)c1,"enzyme activity, inhibitor, radiometric",,1 µM,remaining activity,96%
N#CC(=C(N)Sc1ccc(N)cc1)c1ccccc1C(F)(F)F,cell-free assay,,0.5 µM,remaining signal,116%
N#CC1c2c([nH]c3c(Cl)c(Cl)ccc23)C(=O)NC12CCCCC2 (racemic),"thermal stability, DSF",,10 µM,ΔTm,0.1 °C
CN(c1ccnc(CNc2nc(Nc3ccc4c(c3)CC(=O)N4)ncc2C(F)(F)F)n1)S(C)(=O)=O,"cell-free assay, competition with immobilised ligand",,1 µM,remaining binding,96%
CNc1cccc2cc(C(=O)Nc3ccc(C(=O)O)cc3)c(=O)[nH]c12,"enzyme activity, inhibitor",,10 µM,inhibition,1.9%
O=C(NC[C@@H]1[C@H]2CN(C(=O)OCc3cc(C(F)(F)F)cc(C(F)(F)F)c3)C[C@@H]12)c1ccc2[nH]nnc2c1,"cell-free assay, competition with immobilised ligand",,1 µM,remaining binding,100%
CC(C)(C)c1nc2c(s1)c1nc(N)ncc1c1ccc(NS(=O)(=O)c3c(F)cccc3F)c(F)c12,"enzyme activity, inhibitor, radiometric",,1 µM,remaining activity,84%
